Measurements pooled from the literature.
DYRK1A: Dual specificity tyrosine-phosphorylation-regulated kinase 1A (DYRK1A, Homo sapiens, UniProt Q13627)

SMILES | target | read-out | mode | technique | tested at | quantity | value
CC(C)(C)C1CCc2c(C(=O)N/N=C/c3ccsc3)csc2C1 (stereo not shown) | DYRK1A | enzyme activity | inhibitor | ADP detection | 10 µM | inhibition | 23.1%
N#Cc1ccc(NC(=O)Nc2ccccc2)cc1 | Platelet-derived growth factor receptor beta (PDGFRB, Homo sapiens, UniProt P09619) | cell-free assay | – | competition with immobilised ligand | 25 µM | remaining binding | 33%
C#Cc1cc(-c2cc(Nc3nc(N[C@@H](C)c4ccc(F)cn4)ncc3Cl)n[nH]2)ccc1C=O | Dual specificity tyrosine-phosphorylation-regulated kinase 3 (DYRK3, Homo sapiens, UniProt O43781) | enzyme activity | inhibitor | – | 0.2 µM | inhibition | 4.84%
NC/C(=C\F)COc1cccc(Cn2c(=S)[nH]c(=O)c3[nH]cnc32)c1 | Alpha-1D adrenergic receptor (ADRA1D, Homo sapiens, UniProt P25100) | ligand displacement | – | radioligand | 10 µM | inhibition | < 50%
CCCCC(=O)Nc1ccc(-c2ccc3ncn(CCC)c(=O)c3c2)cn1 | Ephrin type-A receptor 7 (EPHA7, Homo sapiens, UniProt Q15375) | binding | – | competition with immobilised ligand | 0.5 µM | remaining binding | 100%
CCN1/C(=C/C(C)=O)Sc2ccc(F)cc21 | Neuropeptide Y receptor type 2 (NPY2R, Homo sapiens, UniProt P49146) | ligand displacement | – | radioligand | 10 µM | inhibition | 0%
CC(=O)ON=C1C=CC(=C(C#N)c2ccccc2)C=C1 | DYRK1A | enzyme activity | inhibitor | ADP detection | 20 µM | activity vs control | 82%
Cc1cc(O)c(-c2ccc([C@@H](C)CN(C)C)cc2)c2c1[nH]c(=O)c1sccc12 | Ephrin type-B receptor 3 (EPHB3, Homo sapiens, UniProt P54753) | cell-free assay | inhibitor | – | 0.1 µM | inhibition | -4.48%
COc1ccc2oc(-c3ccc4nc(N)oc4c3)c/c(=N\c3ccccc3NC(=O)CCN)c2c1 | Dual specificity tyrosine-phosphorylation-regulated kinase 1B (DYRK1B, Homo sapiens, UniProt Q9Y463) | binding | – | competition with immobilised ligand | 1 µM | remaining binding | 102%
Cc1nc(Sc2nc(C)nc3sc4c(c23)CCC4)c2c3c(sc2n1)CCC3 | DYRK1A | enzyme activity | inhibitor | ADP detection | 10 µM | inhibition | 47.4%
Nc1ncnc2c1ncn2[C@@H]1O[C@H](COP(=O)(O)OP(=O)(O)OP(=O)(O)O)[C@@H](O)[C@H]1O | Inositol-tetrakisphosphate 1-kinase (Homo sapiens, UniProt Q13572) | enzyme activity | substrate | ADP detection | – | Km | 2.7 µM
CC1(C)Oc2ccc3ccc(=O)oc3c2C/C1=N/O | DYRK1A | enzyme activity | inhibitor | ADP detection | 10 µM | inhibition | 38.6%
C1=C/COCc2cc(ccc2OCCN2CCCC2)Nc2nccc(n2)-c2cccc(c2)COC/1 | Myosin light chain kinase 2, skeletal/cardiac muscle (MYLK2, Homo sapiens, UniProt Q9H1R3) | binding | – | – | 0.1 µM | remaining binding | 76%
